MEKK3 PB1 HTS = raises or lowers MEK5 binding to the human MEKK3 PB1 domain | actives 1.4% (n = 290,000) | Q99759 | binding response (% of control), % at 10 µM | AID 1529 | bead-based flow cytometry, Alexa488-MEK5 binding to MEKK3; actives lie on both sides; 0 = blocked by unlabeled MEK5, 100 = vehicle;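 active = binding response more than 3 SD above or below the average of its plate-row segment, actives on both sides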;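 also: Alexa488 bead fluorescence after subtracting the streptavidin-only scavenger bead signal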
Target sequence (Q99759 whole entry, looked up, the tested form may be a part): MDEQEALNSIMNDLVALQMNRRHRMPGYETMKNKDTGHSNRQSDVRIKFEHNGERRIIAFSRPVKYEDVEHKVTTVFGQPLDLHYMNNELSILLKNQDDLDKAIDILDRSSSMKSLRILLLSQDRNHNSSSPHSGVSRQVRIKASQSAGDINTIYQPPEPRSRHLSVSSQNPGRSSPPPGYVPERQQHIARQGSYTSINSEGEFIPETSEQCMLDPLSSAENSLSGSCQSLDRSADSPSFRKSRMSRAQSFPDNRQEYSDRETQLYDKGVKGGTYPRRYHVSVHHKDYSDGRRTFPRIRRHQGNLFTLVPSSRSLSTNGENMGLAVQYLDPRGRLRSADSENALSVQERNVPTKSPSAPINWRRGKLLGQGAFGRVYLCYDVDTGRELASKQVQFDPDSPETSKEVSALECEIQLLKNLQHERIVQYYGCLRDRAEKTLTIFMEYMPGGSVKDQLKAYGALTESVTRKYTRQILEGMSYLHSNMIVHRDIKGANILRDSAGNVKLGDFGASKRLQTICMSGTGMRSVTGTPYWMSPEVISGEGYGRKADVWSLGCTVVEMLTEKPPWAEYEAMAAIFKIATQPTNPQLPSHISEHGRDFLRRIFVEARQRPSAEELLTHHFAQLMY
ABCG2 block = human ABCG2 inhibition, ABCB1 as counter-screen; IgMXP3 cells, JC-1 efflux, flow cytometry; AID 1325; actives 0.1% (n = 190,000); Q9UNQ0; inhibition, % at 6.6 µM;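 active = inhibition above 80%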
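Read-out basis: Efflux inhibition in percent versus controls | Test system: ABCG2 IgMXP3 and barcoded ABCB1 CCRF-Adr cell mix | Quantity: 3 million cells/mL in well | Schedule: 10 min at 25 °C | Control set: Nicardipine as high control, DMSO as low control | Reagent: JC-1 as fluorescent efflux pump substrate | Signal: Flow cytometry of retained JC-1 fluorescence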
WT yeast gro inh = growth inhibition of WT yeast, mitochondrial fusion screen; mitochondrial fusion phenotypic screen, WT strain; AID 1362; actives 2.1% (n = 190,000); inhibition, % at 10 µM; in the data active = inhibition above about 58%; tested in S. cerevisiae
MEKK2 mut-MEK5 = signal of MEK5 binding to mutant human MEKK2 PB1 domain. AID 1530. actives 0.35% (n = 290,000). bead flow cytometry, Alexa488-MEK5 binding to MEKK2 mutant. percent response, % at 10 µM; in the data active = percent response above about 24%, passing the limit was not always enough
ABCB1 block = blocks JC-1 efflux by human ABCB1 transporter; CCRF-Adr cells, flow cytometry; inhibition, % at 6.6 µM; actives 0.067% (n = 190,000); AID 1326; in the data active = inhibition above about 40%;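 also: higher value means more JC-1 retained so stronger ABCB1 efflux block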
MEKK2wt PB1 HTS = raises or lowers MEK5 binding to wildtype human MEKK2 PB1 domain; bead flow cytometry, Alexa488-MEK5 binding to MEKK2 WT; actives lie on both sides; binding response (% of control), % at 10 µM; actives 1.1% (n = 290,000); in the data active = binding response below about 67% or above about 130%
Numbers stand for hits; . = inactive; / = no result shown; ! = not confirmed by another sample; [ ] = remark or other dose. The list is not random: actives were taken first. Their share in the collection is about 3.5%.

SMILES	MEKK3 PB1 HTS	ABCG2 block	WT yeast gro inh	MEKK2 mut-MEK5	ABCB1 block	MEKK2wt PB1 HTS
CC1=Nc2ccccc2/C1=C\c1sc(Nc2ccc(C)cc2)nc1O	.	.	61	.	.	.
CCOCc1nnc(NC(=O)CS(=O)(=O)c2ccc(C)cc2)s1	80.0[inhibitor]	/	/	.	/	.
CCCCNS(=O)(=O)c1ccc2nc(SCC(N)=O)[nH]c2c1	.	/	/	.	/	.
CCc1nc(SCc2nc3ccccc3[nH]2)c2oc3ccccc3c2n1	.	.	74	.	.	.
COc1ccccc1-n1c([S-])c(C(=O)Nc2ccccc2C(F)(F)F)[n+]2ccc(C(=O)NCCO)cc12	.	.	.	.	.	.
Nc1nc(N)c2cc(Sc3ccc4ccccc4c3)ccc2n1	.	/	/	.	/	157.0
S=C(Nc1ccc(Oc2ccccc2)cc1)NC1CCCCCC1	.	.	69	.	.	.
Cc1ccc(S(=O)(=O)N(C)C)cc1NC(=O)CN1C(=O)NC2(CCCc3ccccc32)C1=O (configuration not stated)	.	.	.	.	.	.
CCOc1ccc(NCc2cccn2-c2nnc(N3CCC(C(=O)NCCCN4CC(C)CC(C)C4)CC3)s2)cc1 (configuration not stated)	.	/	/	.	/	137.0
COc1ccc(NC(=O)CCn2cc(C)c3ccccc32)cc1	.	/	/	.	/	.
O=C(/C=C/c1ccc(Br)cc1)NC(=O)c1ccccc1O	.	.	.	.	.	.
CCOc1cc(CNn2cn[nH]c2=S)cc(Cl)c1OCc1ccccc1F	.	.	69	.	.	.
O=C(c1cc2nc(-c3cccs3)cc(C(F)(F)F)n2n1)N1CCCc2ccccc21	.	100.2	.	.	.	.
S=C(NCC1CCCO1)N1CCN(c2nc(-c3ccc(Cl)cc3)cs2)CC1 (configuration not stated)	.	.	67	.	.	.
NC(=S)N=Nc1c(O)n(Cc2ccccc2)c2ccccc12	.	.	.	.	.	.
COc1cc2c(C(=O)N3CCOCC3)c(CSc3ccccc3)n(C)c2cc1Br	.	.	60	.	.	.
O=C(CCS(=O)(=O)c1ccccc1Cl)NCCC1=CCCCC1	.	/	/	.	/	.
CC(=O)N1c2ccc(S(=O)(=O)N(C)CC(=O)Nc3ccccc3C)cc2CC1C (configuration not stated)	.	/	/	.	/	.
CCOC(=O)c1cnc(-c2ccccc2)nc1-c1ccccc1	.	.	65	.	.	.
CCCCN1/C(=C/c2cccc[n+]2C)Sc2cc(NC(C)=O)ccc21	.	/	/	.	/	.
CCn1cc(C(=O)NCCCO)c(=O)c2cc(F)c(N3CCN(C)CC3)cc21	.	/	/	.	/	.
CCOC(=O)c1c(-c2ccc(C)cc2)csc1NC(=O)C1CCCO1 (configuration not stated)	.	.	58	.	.	.
Cc1cccc2c(C(=O)N3CCN(C(=O)c4ccco4)CC3)cc(-c3cccc(Br)c3)nc12	.	.	81.3	.	.	.
CCc1ccc(C(O)(CC(C)C)C(CN2CCOCC2)c2ccccc2)cc1 (configuration not stated)	.	/	/	.	/	.
CC(C)(C)c1ccc(CN2N=C(/C=C/c3ccccc3)CCC2=O)cc1	.	.	72	.	.	.
SMILES	MEKK3 PB1 HTS	ABCG2 block	WT yeast gro inh	MEKK2 mut-MEK5	ABCB1 block	MEKK2wt PB1 HTS
C=CCSc1ncnc2sc(C)c(C)c12	.	.	.	.	.	.
CCCN1C(=O)/C(=C\C=C2/C=CN(CC)c3ccccc32)SC1=S	.	.	59	.	.	.
O=C(N/N=C/c1ccc(O)cc1O)C(=O)N/N=C/c1ccc(O)cc1O	.	/	/	.	/	.
Cc1ccc(-c2c(C(=O)N/N=C/c3cccc(Cl)c3)nnn2-c2nonc2N)cc1	.	/	/	.	/	135
COc1ccc(Cl)cc1S(=O)(=O)N1CCN(Cc2ccc3c(c2)OCO3)CC1	.	.	65	.	.	.
S=C(Nc1ccc(Oc2ccccc2)cc1)NC1CCCCC1	.	.	61	.	.	.
c1ccc(-c2c(-c3ccccc3)n(Cc3ccco3)c3ncnc(NCCCn4ccnc4)c23)cc1	.	.	73.0	.	.	.
Clc1ccc(-n2nnnc2-c2cnc(-c3ccncc3)nc2-c2cccs2)cc1	.	.	.	.	.	.
C=CCN(CC=C)C(=S)NC(=O)Cc1cccc2ccccc12	.	.	65.3	.	.	.
CCOc1c(Br)cc(CNCc2cccs2)cc1OC	.	.	.	.	.	.
CCOc1ccc(S(=O)(=O)NCc2cccnc2)cc1C(C)C	.	/	/	.	/	.
CS(=O)(=O)c1ccc2nc(NC(=O)c3ccc(S(=O)(=O)NCC4CCCO4)cc3)sc2c1 (configuration not stated)	.	.	.	.	.	.
COc1ccc2cc3c(N)nn(C(=O)c4ccc(Cl)c([N+](=O)[O-])c4)c3nc2c1	.	.	.	.	.	.
Cc1cc(C)nc(N2CCC(C(=O)Nc3cccc(C(F)(F)F)c3)CC2)n1	.	.	.	.	.	.
c1ccc2c(-c3c[nH]c4ccccc34)c3ccccc3nc2c1	/	.	79	/	.	/
Cc1ccccc1N1CCN(C2CCCN(C(=O)c3cnsn3)C2)CC1 (configuration not stated)	77.0[inhibitor]	/	/	.	/	65.0[inhibitor]
CC(C)C(C(=O)N1CCN(C(=O)OC(C)(C)C)CC1)n1cc(-c2cn([C@@H](C)C(=O)N3CCN(C(=O)OC(C)(C)C)CC3)nn2)nn1 (some centres not stated)	.	/	/	.	/	.
Clc1ccc2oc(-c3ccccc3)cc(=NCCCN3CCOCC3)c2c1	.	.	63	.	.	.
Cc1cc(Nc2ccccc2)c2c([N+](=O)[O-])cc(C)c(C)c2n1	.	.	76.2	.	.	.
O=C(CN1CCN(c2ccccn2)CC1)Nc1cccc(F)c1	.	/	/	.	/	.
CCc1cc(CNC(=O)C2CCC(=O)N(CCc3cccc(F)c3)C2)on1 (configuration not stated)	.	/	/	.	/	.
Cc1nc2cc(NCc3nc4ccccc4n3Cc3ccccc3)ccc2n1C	/	.	.	/	.	/
CC(=O)Nc1ccc(S(=O)(=O)NCC(=O)OCC(=O)N2CCc3ccccc32)cc1	.	.	62	.	.	.
O=C(c1ccccc1)c1nnc(-c2ccncc2)o1	.	.	71.5	.	.	.
COc1ccc(N(CC(=O)NCCSCc2ccco2)S(=O)(=O)c2ccccc2)cc1Cl	.	/	/	.	/	.
SMILES	MEKK3 PB1 HTS	ABCG2 block	WT yeast gro inh	MEKK2 mut-MEK5	ABCB1 block	MEKK2wt PB1 HTS
Cc1ccc(C(=O)c2oc3ccc(Cl)cc3c2NC(=O)CN2CCN(C)CC2)cc1	.	/	/	.	/	160.0
CC1=NN(C(N)=S)C(=O)C1N=Nc1ccccc1O (configuration not stated)	.	/	/	.	/	.
CN1CCOCCOCCN(C)C1=O	.	.	/	.	.	.
CC(=O)c1ccc(N2CCN(S(=O)(=O)c3cc4c(cc3C)NC(=O)CO4)CC2)cc1	1.0[inhibitor]	/	/	.	/	0.0[inhibitor]
COC(=O)c1ccc(OC)c(Cn2c(=O)n(C)c(=O)c3ccccc32)c1	.	/	/	.	/	.
COCCN1Cc2cccc(C(=O)Nc3cc(C)cc(C)c3)c2C1=O	.	82	.	.	.	.

Assay outcomes as filed in PubChem BioAssay.
